In ChEMBL document CHEMBL4765449, “Synthesis, biological evaluation and toxicity of novel tetrandrine analogues” (Eur J Med Chem, 2020):
Calls of active or inactive are those of the source. No cut-off for these calls is given here.

Experiments:
[1] = test system: HepaRG; test: Cytotoxicity against human HepaRG cells assessed as reduction in cell viability at 10 uM measured after 24 hrs by Celltiter-blue cell viability assay; format: cell-based
Procedure, shortened: (§1)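 Differentiated HepaRG cells (Maintenance/Metabolism medium) exposed 24 h to 10 or 20 μM compound; viability by CellTiter-Blue, normalized to vehicle control. Means ± SEM of three independent experiments.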

[2] = test system: HepaRG; test: Cytotoxicity against human HepaRG cells assessed as reduction in cell viability at 20 uM measured after 24 hrs by Celltiter-blue cell viability assay; format: cell-based; procedure, shortened: as §1
[3] = test system: HUVEC; test: Cytotoxicity against HUVEC assessed as reduction in cell viability at 1 to 10 uM measured after 24 hrs by Celltiter-blue cell viability assay; format: cell-based; details: human, dose 1-10 µM
Procedure, shortened: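 HUVECs seeded, adhered overnight, exposed 24 h to 1, 5 and 10 μM; CellTiter-Blue viability normalized to vehicle control; three independent experiments.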

[4] = Cytotoxicity against human PBMC assessed as reduction in cell viability at 1 to 10 uM measured after 48 hrs by propidium iodide staining based flow cytometry
[5] = test system: CCRF-CEM; test: Induction of apoptosis in vincristine-resistant human CEM cells assessed as increase in PARP cleavage at 5 uM measured after 24 hrs by Western blot analysis; format: functional, cell-based
Procedure, shortened: (§2)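 VCR-R CEM cells, 2 × 10^6 per well, seeded 4 h before 5 μM compound or DMSO for 24 h; RIPA lysis, SDS-PAGE, PVDF blotting, chemiluminescence. Probed for p-Akt (Ser473), total Akt, PARP, Bcl-xL, Mcl-1; stain-free total protein as loading control.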

[6] = test system: CEM; test: Effect on AKT phosphorylation at Ser473 residue in vincristine-resistant human CEM cells at 5 uM measured after 24 hrs by Western blot analysis; format: cell-based; procedure, shortened: as §2
[7] = test system: CCRF-CEM; test: Effect on MCL1 expression in vincristine-resistant human CEM cells at 5 uM measured after 24 hrs by Western blot analysis; format: functional, cell-based; procedure, shortened: as §2
[8] = test system: HepG2; test: Induction of apoptosis in human HepG2 cells assessed as increase in PARP cleavage at 5 uM measured after 24 hrs by Western blot analysis; format: functional, cell-based
Procedure, shortened: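 HepG2, 0.5 × 10^6 per well, adhered overnight, then DMSO or 5 μM compound; RIPA lysates immunoblotted by SDS-PAGE/PVDF with chemiluminescent detection.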

[9] = test system: HepG2; test: Cytotoxicity against human HepG2 cells overexpressing EGFP-CYP3A4 assessed as reduction in cell viability at 15 uM measured after 24 hrs by propidium iodide staining based flow cytometry; format: functional
Procedure, shortened: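 HepG2 stably transfected (G418 0.5 mg/mL, four weeks; plasmid confirmed by PCR) with pcDNA3-CYP3A4-EGFP or empty vector, 0.1 × 10^6 per well, adhered overnight; 15 μM compound 24 h. Propidium iodide staining and flow cytometry; specific cell death relative to control. Three independent experiments.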

[10] = test system: HepG2; test: Induction of mitochondrial membrane disruption in human HepG2 cells at 5 uM measured after 24 hrs by JC-1 dye based flow cytometric analysis; format: functional, cell-based
Procedure, shortened: (§3)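 Cells (HepG2 adhered overnight; VCR-R CEM seeded 4 h before) treated with DMSO or 5 μM for 24 h; JC-1 (1 μg/mL) 1 h before harvest, PBS wash, flow cytometry; green shift read as loss of ΔΨm. CCCP (100 μM, 1 h) positive control; elacridar (5 μM) present for CEM staining.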

[11] = test system: CCRF-CEM; test: Effect on P-gp expression in vincristine-resistant human CEM cells at 1 uM measured after 1.5 hrs by immunostaining based flow cytometry; format: functional, cell-based
Procedure, shortened: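 VCR-R CEM, 2 × 10^4 cells, 1 μM compound 1.5 h at 37 °C; washed in ice-cold 1% BSA/PBS, stained 30 min at 4 °C in dark with FITC anti-human P-gp, isotype control for background; flow cytometry, gMFI normalized to DMSO. Three independent experiments.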

[12] = test system: CCRF-CEM; test: Induction of mitochondrial membrane disruption in vincristine-resistant human CEM cells at 5 uM measured after 24 hrs by JC-1 dye based flow cytometric analysis; format: functional, cell-based; procedure, shortened: as §3
[13] = test system: CEM; test: Inhibition of P-gp in vincristine-resistant human CEM cells assessed as potentiation of vincristine-induced apoptosis 1 uM measured after 48 hrs by propidium iodide staining based flow cytometry; format: cell-based
Procedure, shortened: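 VCR-R CEM, 0.125 × 10^6 per well, rested 4 h, then incubated 48 h with increasing vincristine with or without 1 μM compound; apoptosis by propidium iodide staining and flow cytometry. Three independent experiments.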

[14] = test system: CEM; test: Inhibition of P-gp in vincristine-resistant human CEM cells at 0.1 to 1 uM using calcein-AM as substrate preincubated for 30 mins followed by compound washout and subsequent substrate addition measured after 60 mins by flow cytometric analysis; format: cell-based; details: dose 0.1-1 µM
[15] = test system: CCRF-CEM; test: Effect on Bcl-XL expression in vincristine-resistant human CEM cells at 5 uM measured after 24 hrs by Western blot analysis; format: functional, cell-based; procedure, shortened: as §2
[16] = test system: HepaRG; test: Cytotoxicity against human HepaRG cells overexpressing EGFP-CYP3A4 assessed as reduction in cell viability at 10 uM measured after 24 hrs by propidium iodide staining based flow cytometry; format: ADME
Procedure, shortened: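 HepaRG cells, differentiated, transiently transfected with pcDNA3-CYP3A4-EGFP or empty vector 16 h before stimulation; 10 μM compound for 24 h. Propidium iodide (5 μg/mL in PBS) staining, flow cytometry without FSC/SSC gating; specific cell death = % dead (treated) − % dead (control). Three independent experiments.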

For `COc1cc2c3cc1Oc1c(OC)c(OC)cc4c1C(Cc1ccc(OC(F)(F)F)c(c1)Oc1ccc(cc1)CC3N(C)CC2)N(C)CC4` (racemic; form 1) [listing 1 of 2 here], the Activity [1] was “Toxic”, the Activity [2] was “Toxic” and the Activity [3] was “Toxic”. The Activity [4] was “Toxic”.

In the case of `COc1cc2c3cc1Oc1c(OC)c(OC)cc4c1C(Cc1ccc(Cl)c(c1)Oc1ccc(cc1)CC3N(C)CC2)N(C)CC4` (mixture of isomers), the Activity [5] is reported as “Active”, the Activity [6] is reported as “inactive” and the Activity [7] is reported as “inactive”. For the same compound, the Activity [8] was “inactive”, the Activity [9] was “Active” and the Activity [10] was “inactive”. The Activity [11] was “inactive”, the Activity [12] was “Active” and the inhibition [13] was “Active”. The inhibition [14] was “Active” and the Activity [15] was “inactive”.

In the case of `COc1cc2c3cc1Oc1c(OC)c(OC)cc4c1C(Cc1ccc(OC(F)(F)F)c(c1)Oc1ccc(cc1)CC3N(C)CC2)N(C)CC4` (racemic; form 1) [listing 2 of 2 here], the Activity [5] is reported as “Active”, the Activity [6] is reported as “inactive” and the Activity [7] is reported as “inactive”. The Activity [8] was “inactive”, the Activity [9] was “Active” and the Activity [10] was “inactive”. The Activity [11] was “inactive”, the Activity [12] was “Active” and the inhibition [13] was “Active”. For the same compound, the inhibition [14] was “Active” and the Activity [15] was “inactive”.

In the case of `COc1cc2c3cc1Oc1c(OC)c(OC)cc4c1C(Cc1cccc(c1)Oc1ccc(cc1)CC3N(C)CC2)N(C)CC4` (racemic; form 2) [listing 1 of 2 here], the Activity [6] is reported as “inactive”, the Activity [7] is reported as “inactive” and the Activity [8] is reported as “inactive”. The Activity [9] was “Active”, the Activity [10] was “inactive” and the Activity [11] was “inactive”. The Activity [12] was “Active”, the inhibition [13] was “Active” and the inhibition [14] was “Active”. For the same compound, the Activity [15] was “inactive”.

With `COc1cc2c3cc1Oc1c(OC)c(OC)cc4c1C(CCCCOc1ccc(cc1)CC3N(C)CC2)N(C)CC4` (single isomer, unassigned; diastereomer 2) [listing 1 of 2 here] the Activity [6] was “inactive”, the Activity [7] was “inactive” and the Activity [8] was “inactive”. For the same compound, the Activity [9] was “Active”, the Activity [10] was “inactive” and the Activity [11] was “inactive”. The Activity [12] was “inactive”, the inhibition [13] was “inactive” and the inhibition [14] was “inactive”. The Activity [15] was “inactive”.

With `COc1cc2c3cc1Oc1c(OC)c(OC)cc4c1C(Cc1cc(cs1)Oc1ccc(cc1)CC3N(C)CC2)N(C)CC4` (racemic; form 2) [listing 1 of 2 here] the Activity [1] was “Toxic”, the Activity [2] was “Toxic” and the Activity [16] was “Toxic”.

With `COc1cc2c3cc1Oc1c(OC)c(OC)cc4c1[C@@H](Cc1ccc(O)c(c1)Oc1ccc(cc1)C[C@@H]3N(C)CC2)N(C)CC4` the Activity [9] was “Active”.

In the case of `COc1ccc2cc1Oc1ccc(cc1)C[C@H]1c3cc(c(OC)cc3CCN1C)Oc1c(OC)c(OC)cc3c1[C@H](C2)N(C)CC3` [FANCHININ], the Activity [6] is reported as “inactive”, the Activity [7] is reported as “inactive” and the Activity [8] is reported as “inactive”. For the same compound, the Activity [9] was “Active”, the Activity [1] was “Toxic” and the Activity [2] was “Toxic”. The Activity [10] was “inactive”, the Activity [11] was “inactive” and the Activity [12] was “inactive”. For the same compound, the Activity [16] was “Toxic”, the Activity [3] was “Toxic” and the inhibition [13] was “Active”. The inhibition [14] was “Active”, the Activity [4] was “Toxic” and the Activity [15] was “inactive”.

With `COc1cc2c3cc1Oc1c(OC)c(OC)cc4c1C(Cc1ccc(Cl)c(c1)Oc1ccc(cc1)CC3N(C)CC2)N(C)CC4` (racemic) [listing 1 of 2 here] the Activity [16] was “Toxic”.

In the case of `COc1cc2c3cc1Oc1c(OC)c(OC)cc4c1C(Cc1cccc(c1)Oc1ccc(cc1)CC3N(C)CC2)N(C)CC4` (racemic; form 1) [listing 1 of 2 here], the Activity [5] is reported as “Active”, the Activity [6] is reported as “inactive” and the Activity [7] is reported as “inactive”. The Activity [8] was “inactive”, the Activity [9] was “Active” and the Activity [10] was “inactive”. The Activity [11] was “inactive”, the Activity [12] was “inactive” and the inhibition [13] was “Active”. The inhibition [14] was “Active” and the Activity [15] was “inactive”.

For `COc1cc2c3cc1Oc1c(OC)c(OC)cc4c1C(CCCCOc1ccc(cc1)CC3N(C)CC2)N(C)CC4` (single isomer, unassigned; diastereomer 2) [listing 2 of 2 here], the Activity [1] was “Toxic” and the Activity [2] was “Toxic”.

In the case of `COc1cc2c3cc1Oc1c(OC)c(OC)cc4c1C(Cc1cc(cs1)Oc1ccc(cc1)CC3N(C)CC2)N(C)CC4` (racemic; form 1), the Activity [3] is reported as “Toxic” and the Activity [4] is reported as “Toxic”.

With `COc1cc2c3cc1Oc1c(OC)c(OC)cc4c1C(Cc1cccc(c1)Oc1ccc(cc1)CC3N(C)CC2)N(C)CC4` (racemic; form 1) [listing 2 of 2 here] the Activity [1] was “Toxic”.

In the case of `COc1cc2c3cc1Oc1c(OC)c(OC)cc4c1C(Cc1ccc(Cl)c(c1)Oc1ccc(cc1)CC3N(C)CC2)N(C)CC4` (racemic) [listing 2 of 2 here], the Activity [6] is reported as “inactive”, the Activity [7] is reported as “inactive” and the Activity [8] is reported as “inactive”. For the same compound, the Activity [9] was “Active”, the Activity [10] was “inactive” and the Activity [11] was “inactive”. For the same compound, the Activity [12] was “inactive”, the inhibition [13] was “Active” and the inhibition [14] was “Active”. The Activity [15] was “inactive”.

With `COc1cc2c3cc1Oc1c(OC)c(OC)cc4c1C(CCCCOc1ccc(cc1)CC3N(C)CC2)N(C)CC4` (racemic) [listing 1 of 2 here] the Activity [6] was “inactive”, the Activity [7] was “inactive” and the Activity [8] was “inactive”. The Activity [9] was “Active”, the Activity [10] was “inactive” and the Activity [11] was “inactive”. For the same compound, the Activity [12] was “inactive”, the inhibition [13] was “inactive” and the inhibition [14] was “inactive”. The Activity [15] was “inactive”.

In the case of `COc1cc2c3cc1Oc1c(OC)c(OC)cc4c1C(CCCCOc1ccc(cc1)CC3N(C)CC2)N(C)CC4` (racemic) [listing 2 of 2 here], the Activity [16] is reported as “Toxic”.

For `COc1cc2c3cc1Oc1c(OC)c(OC)cc4c1C(Cc1ccc(OC(F)(F)F)c(c1)Oc1ccc(cc1)CC3N(C)CC2)N(C)CC4` (racemic; form 2), the Activity [16] was “Toxic”.

With `COc1cc2c3cc1Oc1c(OC)c(OC)cc4c1C(Cc1cc(cs1)Oc1ccc(cc1)CC3N(C)CC2)N(C)CC4` (racemic; form 2) [listing 2 of 2 here] the Activity [6] was “inactive”, the Activity [7] was “inactive” and the Activity [8] was “inactive”. The Activity [9] was “Active”, the Activity [10] was “inactive” and the Activity [11] was “inactive”. The Activity [12] was “inactive”, the inhibition [13] was “Active” and the inhibition [14] was “Active”. The Activity [15] was “inactive”.

With `COc1cc2c3cc1Oc1c(OC)c(OC)cc4c1C(Cc1cccc(c1)Oc1ccc(cc1)CC3N(C)CC2)N(C)CC4` (racemic; form 2) [listing 2 of 2 here] the Activity [2] was “Toxic” and the Activity [16] was “Toxic”.

In the case of `COc1cc2c(cc1OC)[C@@H](Cc1ccc(Oc3cc(C[C@@H]4c5cc(OC)c(OC)cc5CCN4C)ccc3O)cc1)N(C)CC2`, the Activity [9] is reported as “Active”.
